One series deals with Human alphaherpesvirus 1. Briefly: Antiviral activity against HSV1 KOS infected in HEL cells assessed as inhibition of virus-induced cytopathogenicity after 4 days. The format is functional, organism-based. The settings on record: Human alphaherpesvirus 1, KOS, 96 h. Put shortly: (§1)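 Confluent HEL or HeLa monolayers infected with 100 CCID50 of virus in the presence of varying compound concentrations.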

The next series relates to Human alphaherpesvirus 2. Briefly: Antiviral activity against HSV2 G infected in HEL cells assessed as inhibition of virus-induced cytopathogenicity after 4 days. The format is functional, organism-based. The following applies: Human alphaherpesvirus 2, strain G, 96 h. Put shortly: (§2)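 Confluent HEL, Vero or HeLa monolayers were inoculated with 100 CCID50 of virus in the presence of varying concentrations of compound. Cytopathicity was scored when it reached completion in untreated, virus-infected control cultures.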

The test system of series [1] is Vesicular stomatitis virus. Briefly: Antiviral activity against Vesicular stomatitis virus infected in HEL cells assessed as inhibition of virus-induced cytopathogenicity after 4 days. The settings on record: 96 h. It counts as functional, organism-based. Put shortly:
as §1

Series [2] can be described thus: Cytotoxicity against human HEL cells assessed as minimum compound concentration required to causes microscopically detectable alteration of normal cell morphology. It counts as cell-based. In short, it runs like this: (§3)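 Confluent, non-proliferating cell cultures were exposed to the compounds. The endpoint was the minimum concentration producing a microscopically detectable alteration of normal cell morphology.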

Series [3] deals with Human betaherpesvirus 5. Briefly: Antiviral activity against Cytomegalovirus AD-169 infected in HEL cells assessed as inhibition of virus plaque formation after 4 days. The format is functional, organism-based. The settings on record: Human betaherpesvirus 5, AD169, HEL, 96 h.
Series [4] concerns Human betaherpesvirus 5. Briefly: Antiviral activity against Human cytomegalovirus Davis infected in HEL cells assessed as inhibition of virus plaque formation after 4 days. The format is functional, organism-based. The following applies: Human betaherpesvirus 5, Davis, 96 h.
For another series, the system named is HeLa. Briefly: Cytotoxicity against human HeLa cells assessed as cell viability by colorimetric formazan-based MTS assay.
Series [5] deals with Plasmodium falciparum. Briefly: Antiplasmodial activity chloroquine-sensitive Plasmodium falciparum 3D7 infected in human A+ erythrocytes assessed as inhibition of [3H]-hypoxanthine incorporation after 24 hrs by scintillation counting. The format is functional, organism-based.
For series [6], the system named is Plasmodium falciparum. Briefly: Antiplasmodial activity chloroquine-resistant Plasmodium falciparum K1 infected in human A+ erythrocytes assessed as inhibition of [3H]-hypoxanthine incorporation after 24 hrs by scintillation counting. The format is functional, organism-based.
For series [7], the system named is Plasmodium falciparum. Briefly: Resistant factor, ratio of IC50 for chloroquine-resistant Plasmodium falciparum K1 to IC50 for chloroquine-sensitive Plasmodium falciparum 3D7. The format is functional. In short, it runs like this:
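Resistance factor computed as IC50 against K1 divided by IC50 against 3D7, both from the [3H]hypoxanthine incorporation assay.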

Series [8] can be described thus: Inhibition of beta-hematin formation assessed as Ferriprotoporphyrin IX biomineralisation at 1 mg/ml after 24 hrs. The format is functional. Put shortly: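 Hemin chloride (0.5 mg/ml in DMSO) mixed with 0.5 M sodium acetate buffer pH 4.4 and drug or solvent control, incubated 37 °C for 24 h. Pellet washed with DMSO to remove unreacted hemin, dissolved in 0.1 N NaOH, absorbance read at 405 nm; percent inhibition relative to control. Highest concentration tested 1 mg/ml.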

Series [9] is described as follows: Cytotoxicity against cat CRFK cells assessed as cell viability by colorimetric formazan-based MTS assay. Details: species or system Felis catus. The settings on record: CRFK cells.
Series [10] has as its system Feline infectious peritonitis virus. Briefly: Antiviral activity against FIPV infected in cat CRFK cells assessed as inhibition of virus-induced cytopathic effect after 4 days by colorimetric formazan-based MTS assay. It counts as functional, cell-based. The settings on record: Alphacoronavirus 1, CRFK, 96 h.
The test system of the next series is Felid alphaherpesvirus 1. Briefly: Antiviral activity against Feline herpesvirus infected in cat CRFK cells assessed as inhibition of virus-induced cytopathic effect after 4 days by colorimetric formazan-based MTS assay. It counts as functional, organism-based. The settings on record: Felid alphaherpesvirus 1, CRFK, 96 h.
For the next series, the system named is MDCK. Briefly: Cytotoxicity against MDCK cells assessed as cell viability by colorimetric formazan-based MTS assay. Further details: species or system Canis lupus familiaris. The following applies: dog, mdck. In short, it runs like this: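 Cytotoxicity on MDCK cells; 50% cytotoxic concentration from cell viability measured by colorimetric formazan-based MTS assay.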

Series [11] is described as follows: Cytotoxicity against MDCK cells assessed as minimum compound concentration required to causes microscopically detectable alteration of normal cell morphology. It counts as cell-based, Canis lupus familiaris. The following applies: dog. In short, it runs like this:
as §3

Series [12] has as its system Influenza A virus. Briefly: Antiviral activity against Influenza A virus H1N1 infected in MDCK cells assessed as reduction visual scoring of virus-induced cytopathogenicity after 4 days. The format is functional, organism-based. The settings on record: 96 h. In short, it runs like this:
(§4)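 MDCK monolayers infected with 100 CCID50 of influenza A (H1N1 or H3N2) or influenza B, with varying compound concentrations. Cytopathicity read when untreated infected controls reached complete CPE.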

In series [13] the test system is Influenza A virus. Briefly: Antiviral activity against Influenza A virus H3N2 infected in MDCK cells assessed as reduction visual scoring of virus-induced cytopathogenicity after 4 days. It counts as functional, organism-based. The settings on record: 96 h. Put shortly:
as §4

Series [14] relates to Influenza B virus. Briefly: Antiviral activity against Influenza B virus infected in MDCK cells assessed as reduction visual scoring of virus-induced cytopathogenicity after 4 days. It counts as functional, organism-based. The settings on record: 96 h. In short, it runs like this:
as §4

Series [15] relates to Influenza A virus. Briefly: Antiviral activity against Influenza A virus H1N1 infected in MDCK cells assessed as inhibition of virus-induced cytopathogenicity after 4 days by colorimetric formazan-based MTS assay. It counts as functional, organism-based. The following applies: 96 h.
Series [16] deals with Influenza A virus. Briefly: Antiviral activity against Influenza A virus H3N2 infected in MDCK cells assessed as inhibition of virus-induced cytopathogenicity after 4 days by colorimetric formazan-based MTS assay. It counts as functional, organism-based. The settings on record: 96 h.
The test system of series [17] is Influenza B virus. Briefly: Antiviral activity against Influenza B virus infected in MDCK cells assessed as inhibition of virus-induced cytopathogenicity after 4 days by colorimetric formazan-based MTS assay. It counts as functional, organism-based. The settings on record: 96 h.
The nature of series [18]: Cytotoxicity against african green monkey Vero cells assessed as minimum compound concentration required to causes microscopically detectable alteration of normal cell morphology. The format is cell-based. The settings on record: chlorocebus sabaeus. Put shortly:
as §3

The subject of the next series is Human respirovirus 3. Briefly: Antiviral activity against Parainfluenza-3 virus infected in african green monkey Vero cells assessed as inhibition of virus-induced cytopathogenicity after 4 days. The settings on record: Human respirovirus 3, Vero, 96 h. It counts as functional, organism-based. In short, it runs like this:
as §2

Series [19] concerns Mammalian orthoreovirus 1. Briefly: Antiviral activity against Reovirus-1 infected in african green monkey Vero cells assessed as inhibition of virus-induced cytopathogenicity after 4 days. It counts as functional, organism-based. The following applies: Mammalian orthoreovirus 1, Vero, 96 h. In short, it runs like this:
as §2

The subject of the next series is Sindbis virus. Briefly: Antiviral activity against Sindbis virus infected in african green monkey Vero cells assessed as inhibition of virus-induced cytopathogenicity after 4 days. The following applies: 96 h. The format is functional, organism-based. Put shortly:
as §2

For series [20], the system named is Coxsackievirus B4. Briefly: Antiviral activity against Coxsackie virus B4 infected in african green monkey Vero cells assessed as inhibition of virus-induced cytopathogenicity after 4 days. The format is functional, organism-based. The settings on record: Enterovirus B, 96 h. Put shortly:
as §2

The test system of a further series is Punta Toro virus. Briefly: Antiviral activity against Punta Toro virus infected in african green monkey Vero cells assessed as inhibition of virus-induced cytopathogenicity after 4 days. It counts as functional, organism-based. The following applies: 96 h. In short, it runs like this: as §2
Series [21] can be described thus: Cytotoxicity against human HeLa cells assessed as minimum compound concentration required to causes microscopically detectable alteration of normal cell morphology. The format is cell-based. Put shortly: as §3
The subject of series [22] is Vesicular stomatitis virus. Briefly: Antiviral activity against Vesicular stomatitis virus infected in HeLa cells assessed as inhibition of virus-induced cytopathogenicity after 4 days. The format is functional, organism-based. The following applies: 96 h. In short, it runs like this:
as §1

In series [23] the test system is Coxsackievirus B4. Briefly: Antiviral activity against Coxsackie virus B4 infected in human HeLa cells assessed as inhibition of virus-induced cytopathogenicity after 4 days. It counts as functional, organism-based. The settings on record: Enterovirus B, 96 h. In short, it runs like this: as §2
Series [24] concerns Respiratory syncytial virus. Briefly: Antiviral activity against Respiratory syncytial virus infected in human HeLa cells assessed as inhibition of virus-induced cytopathogenicity after 4 days. The format is functional, organism-based. The following applies: 96 h. In short, it runs like this:
as §2

The structures appear in SMILES notation. ≈ marks a conversion by molar mass, not a printed value. A value given as a limit tells only on which side of the number the result lay.

As to `Nc1ccn(C[C@@H](CO)OCP(=O)(O)O)c(=O)n1` [CIDOFOVIR], the EC50 in the series with Human alphaherpesvirus 1 was 0.9 µM; with Human alphaherpesvirus 2 it was 0.9 µM; in [1], > 250 µM; in the series on Human betaherpesvirus 5 [3] it was 0.369 µM; with Human betaherpesvirus 5 [4], 0.102 µM. Moreover, the MCC in series [2] was > 317 µM. The CC50 in the series on HeLa is 50.8 µM.

Regarding `Cc1nc(NCCCCNc2ccnc3cc(Cl)ccc23)nc(-c2cccc([N+](=O)[O-])c2)c1C(=O)OC(C)C`, the IC50 with Plasmodium falciparum [5] turned out to be 0.697 µM; in the series on Plasmodium falciparum [6] it was 0.192 µM. In addition, in the series on Plasmodium falciparum [7], the “Ratio IC50” value is given as 0.2756. Further, in [8], the inhibition was 92%.

Regarding `Cc1nc(NCCCNc2ccnc3cc(Cl)ccc23)nc(-c2ccccc2[N+](=O)[O-])c1C(=O)OC(C)C`, the IC50 turned out to be 1.96 µM in the series with Plasmodium falciparum [5] and 0.229 µM in the series with Plasmodium falciparum [6]. Also, the “Ratio IC50” value in the series with Plasmodium falciparum [7] is recorded as 0.1173. The inhibition in [8] came out at 89%.

In the case of `CCOC(=O)c1c(C)nc(NCCCCCCCCCCNc2ccnc3cc(Cl)ccc23)nc1-c1ccccc1`, the IC50 with Plasmodium falciparum [5] was 1.78 µM; in the series with Plasmodium falciparum [6], 0.488 µM. Moreover, in the series with Plasmodium falciparum [7], the “Ratio IC50” value was determined as 0.2744.

As for `N[C@H]1C(C(=O)O)=CC=C[C@@H]1O`, the cytotoxic concentration (CC50) in series [9] is > 100 µg/mL. The concentration for a half-maximal effect (EC50) came out at 8.1 µg/mL (≈ 52.2 µM) in series [10] and 5.2 µg/mL (≈ 33.5 µM) with Felid alphaherpesvirus 1.

Consider `CCOC(=O)c1c(C)nc(Nc2ccccc2Nc2ccnc3cc(Cl)ccc23)nc1-c1ccccc1`, for which the figures for the 50% inhibitory concentration (IC50) with Plasmodium falciparum [5] and in the series with Plasmodium falciparum [6] were 14.8 µM and 27.3 µM, respectively. In addition, the “Ratio IC50” value in the series on Plasmodium falciparum [7] is listed as 1.842. Moreover, in [8], the inhibition was 53%.

`Nc1nc2c(ncn2COCCO)c(=O)[nH]1` [ACYCLOVIR]: the concentration giving a half-maximal response (EC50) in series [1] is > 250 µM. In series [2], the MCC was > 250 µM. The CC50 with HeLa was determined as 541 µM.

As to `C[C@H]1[C@H](OC(=O)CCC(=O)O)O[C@@H]2O[C@@]3(C)CC[C@H]4[C@H](C)CC[C@@H]1[C@@]24OO3` [ARTESUNATE], the IC50 was found to be 0.0053 µM in the series with Plasmodium falciparum [5] and 0.0028 µM with Plasmodium falciparum [6]. The “Ratio IC50” value in the series on Plasmodium falciparum [7] is reported as 0.5418.

As for `Cc1nc(NCCCNc2ccnc3cc(Cl)ccc23)nc(-c2ccc([N+](=O)[O-])cc2)c1C(=O)OC(C)C`, the half-inhibitory concentration (IC50) in the series on Plasmodium falciparum [5] was 0.5 µM; in the series on Plasmodium falciparum [6] it was 0.176 µM. Further, in the series with Plasmodium falciparum [7], the “Ratio IC50” value stood at 0.3518. For the same compound, in series [8], the inhibition was 94%.

Consider `NC12CC3CC(CC(C3)C1)C2` [AMANTADINE], for which the CC50 in the series on MDCK is > 200 µM. For the same compound, in series [11], the MCC was > 200 µM. The EC50 with Influenza A virus [12] is 89 µM; in the series with Influenza A virus [13], 5 µM; in the series on Influenza B virus [14] it was > 200 µM; in the series with Influenza A virus [15] it was 154 µM; with Influenza A virus [16] it was 4.1 µM; in the series with Influenza B virus [17], > 200 µM.

On to `Nc1ncnc2c1ncn2C[C@H](O)CO` [(S)-DHPA], for which the MCC in [18] and in series [21] was > 250 µM in each case. Further, the EC50 is > 250 µM in the series with Human respirovirus 3; 250 µM in series [19]; > 250 µM in the series on Sindbis virus; > 250 µM with Coxsackievirus B4 [20]; > 250 µM in the series on Punta Toro virus; 22 µM in series [22]. Besides, the EC50 came out at 29 µM with Coxsackievirus B4 [23] and 6 µM in [24].

For the origin of these results see ChEMBL document CHEMBL2021854, “2-Aminopyrimidine based 4-aminoquinoline anti-plasmodial agents. Synthesis, biological activity, structure-activity relationship and mode of action studies” (Eur J Med Chem, 2012).
